Active and inactive are the calls of the source.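 The calls were made as follows: active = cAMP rise above 50% of the positive control response, mean of two replicates; inactive = cAMP rise at or below 50% of control.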
These molecules were tested on human washed platelets, cAMP competitive ELISA, 5 min (assay: platelet cAMP elevation by compounds, confirmation, counter-screen for platelet activation inhibitor project, cell-based, competitive ELISA, PGE1 reference (AID 2645)). Conditions: at 10 µM; stronger effect = higher value.
Method in brief: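 Test system: washed donor platelets; Replication: duplicates; Control set: PGE1 1 µM high, DMSO 0.3% neutral; Technique: competitive cAMP ELISA, platelet lysates, 0.5% Triton X-100, 0.1 M HCl; Doses: 10 µM, single dose; Schedule: 5 min platelet exposure to compound before lysis.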

Question: `COc1cc2c(cc1OC)-c1cc(N3CCCCCC3)nc(=O)n1CC2` was tested. Which cAMP induction, % of PGE1 did it give?
Answer: 83.7%

Question: Which cAMP induction, % of PGE1 does the source give for `COc1cc2c(cc1OC)-c1cc(Nc3ccccc3C)nc(=O)n1CC2` here?
Answer: 638%

Question: `COc1ccc(/C=N/N(C)c2cc(=O)n(C)c(=O)[nH]2)cc1OC` was tested. Which cAMP induction, % of PGE1 did it give?
Answer: 136%

Question: `COc1ccccc1-n1cc(-c2ccc(Cl)cc2)[nH]c1=O` was tested. Which cAMP induction, % of PGE1 did it give?
Answer: 32.2% (inactive)

Question: How did the cAMP induction, % of PGE1 turn out when `CCC(CC)=N/N=C/c1c(O)n(CC)c2cc(C3=NNC(=O)CC3)ccc12` was run?
Answer: 109%

Question: `COc1cc2c(cc1OC)-c1cc(Nc3ccc(F)cc3)nc(=O)n1CC2` was tested. Which cAMP induction, % of PGE1 did it give?
Answer: 210%

Question: How did the cAMP induction, % of PGE1 turn out when `CCOc1cc(/C=N/NC(N)=O)cc(Br)c1OCC(=O)Nc1ccccc1C` was run?
Answer: 155%

Question: For `COc1cc2c(cc1OC)-c1cc(N3CCc4ccccc43)nc(=O)n1CC2`, which cAMP induction, % of PGE1 is on record?
Answer: 74.8%

Question: `COc1cc2c(cc1OC)/C(=C/C(=O)c1ccc(NC(C)=O)cc1)NCC2` was tested. Which cAMP induction, % of PGE1 did it give?
Answer: 67.8%

Question: Which cAMP induction, % of PGE1 does the source give for `O=C(Nc1cccc(NC(=O)c2ccccc2Cl)c1)c1ccco1` here?
Answer: -18.7% (inactive)

Question: How did the cAMP induction, % of PGE1 turn out when `COC(=O)CS(=O)(=O)c1ccc2c(c1)CC(=O)N2` was run?
Answer: 57.2%

Question: `C/C(=N/NC(=O)C1CCCC1)c1ccc(NC(=O)C(F)(F)F)cc1` was tested. Which cAMP induction, % of PGE1 did it give?
Answer: -25% (inactive)

Question: How did the cAMP induction, % of PGE1 turn out when `COc1ccccc1C(=O)Nc1c[nH]c(=O)[nH]c1=O` was run?
Answer: 97.7%

Question: For `Cc1[nH]c(=O)c(C#N)c(C)c1CSc1ncccn1`, which cAMP induction, % of PGE1 is on record?
Answer: 55.4%

Question: How did the cAMP induction, % of PGE1 turn out when `Cc1ccc(-n2c(N)c(C#N)c(-c3ccccc3)c(C#N)c2=O)cc1` was run?
Answer: -16.7% (inactive)

Question: `O=c1[nH]c2c(s1)C=Nc1ccccc1N2` was tested. Which cAMP induction, % of PGE1 did it give?
Answer: 163%

Source: PubChem BioAssay AID2645 (Broad Institute, 2010)
